The source of these data is ChEMBL document CHEMBL3860038, “Discovery of (R,E)-N-(7-Chloro-1-(1-[4-(dimethylamino)but-2-enoyl]azepan-3-yl)-1H-benzo[d]imidazol-2-yl)-2-methylisonicotinamide (EGF816), a Novel, Potent, and WT Sparing Covalent Inhibitor of Oncogenic (L858R, ex19del) and Resistant (T790M) EGFR Mutants for the Treatment of EGFR Mutant …” (J Med Chem, 2016).

In series [1] the target is T1, Epidermal growth factor receptor (Homo sapiens, UniProt P00533, L858R/T790M). In words: Inhibition of EGFR L858R/T790M mutant phosphorylation in human patient derived H1975 cells incubated for 3 hrs by ELISA method. Type of series: cell-based.
For series [2], the target named is T2, Epidermal growth factor receptor (Homo sapiens, UniProt P00533, L858R). Kind of series: Inhibition of EGFR L858R mutant phosphorylation in human patient derived H3255 cells incubated for 3 hrs by ELISA method. Type of series: cell-based.
Series [3] is described as follows: Inhibition of EGFR E746 to A750 deletion mutant phosphorylation in human patient derived HCC827 cells incubated for 3 hrs by ELISA method. Format: cell-based. The conditions noted are these: HCC827, 3 h. In a few lines: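 HCC827 cells plated at 7500/well in 5% FBS/RPMI and left overnight at 37 °C. Then 3 h with a 12-point compound dilution series, no EGF stimulation. Lysed in Triton/protease/phosphatase-inhibitor buffer. Phospho-EGFR (Y1173) read by sandwich ELISA: anti-EGFR capture, anti-phospho-EGFR, anti-rabbit-HRP, chemiluminescence. IC50 from at least duplicates.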

The target of series [4] is T3, Epidermal growth factor receptor (Homo sapiens, UniProt P00533). In words: Inhibition of wild type EGFR phosphorylation in human HaCaT cells incubated for 3 hrs by ELISA method. Format: cell-based.
Series [5] is described as follows: Aqueous solubility of the compound at pH 6.8. Type of series: physicochemical.
The target of another series is Cytochrome P450 3A4 (Homo sapiens, UniProt P08684). Kind of series: Inhibition of CYP3A4 (unknown origin). Type of series: ADME.
In a further series the target is Cytochrome P450 2D6 (Homo sapiens, UniProt P10635). Kind of series: Inhibition of CYP2D6 (unknown origin). Type of series: ADME.
In the next series the target is Cytochrome P450 2C9 (Homo sapiens, UniProt P11712). In words: Inhibition of CYP2C9 (unknown origin). Format: ADME.
Series [6] can be described thus: Intrinsic clearance in human liver microsomes. The conditions noted are these: read-out: CLH. Format: ADME.
The nature of series [7]: Intrinsic clearance in mouse liver microsomes. Type of series: ADME. The conditions noted are these: read-out: CLH.
The nature of series [8]: Clearance in balb/c mouse at 5 mg/kg, iv by liquid chromatography-tandem mass spectrometry. The following applies: in vivo. Format: ADME, organism-based. In a few lines:
(§1)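 Rodent PK in male balb/c mice and male Wistar rats; plasma drug levels by LC-MS/MS. Mouse oral dosing at 20 mg/kg, with compounds given as a 0.5% methylcellulose/0.5% Tween 80 suspension or as solutions (PEG300/D5W, or ethanol/PEG300 with Solutol or D5W), depending on compound.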

The nature of series [9]: AUC in balb/c mouse at 20 mg/kg, po by liquid chromatography-tandem mass spectrometry. The conditions noted are these: in vivo. Type of series: ADME, organism-based. In a few lines:
as §1

Series [10] in a line: Oral bioavailability in balb/c mouse at 20 mg/kg by liquid chromatography-tandem mass spectrometry. Format: ADME, organism-based. The conditions noted are these: in vivo. In outline: as §1
Series [11] can be described thus: Glutathione reactivity assessed as GSH adduct formation incubated for 1 hr using 10 mM glutathione. In outline:
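Compound incubated 1 h with 10 mM glutathione; GSH adduct formation measured.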

A short description of series [12]: Antitumor activity against human NCI-H1975 cells xenografted in Foxn1 nude mouse assessed as reduction in tumor volume at 50 mg/kg, po qd for 5 days relative to untreated control. Type of series: functional. In a few lines: (§2)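 Female Foxn1 nude mice, H1975 cells inoculated subcutaneously. Randomized into groups once tumors reached 150−200 mm³, then dosed by oral gavage once daily for 5 days in 0.5% MC/0.5% Tween80 suspension (10 μL/g). Tumor volumes by caliper, (length × width × width)/2. %T/C = 100 × ΔT/ΔC, or % regression = 100 × ΔT/T_initial when ΔT < 0. Body weight recorded daily.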

A short description of series [13]: Time duration during which free plasma concentration stays above in-vitro IC50 level in human NCI-H1975 cells xenografted Foxn1 nude mouse at 20 mg/kg, po qd for 5 days. Format: ADME, organism-based. The following applies: in vivo, 120 h. In outline:
(§3)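 H1975 xenografts in Foxn1 nude mice, oral dosing once daily for 5 days. Plasma sampled after the last dose on day 5, at 30 min, 3 h, 7 h and 24 h. Free drug exposure was compared with in vitro cellular IC50 across the dosing interval.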

Series [14] in a line: Time duration during which free plasma concentration stays above in-vitro IC50 level in human NCI-H1975 cells xenografted Foxn1 nude mouse at 50 mg/kg, po qd for 5 days. Type of series: ADME, organism-based. The conditions noted are these: in vivo, 120 h. In outline: as §3
A short description of series [15]: Antitumor activity against human NCI-H1975 cells xenografted in Foxn1 nude mouse assessed as reduction in tumor volume at 20 mg/kg, po qd for 5 days relative to untreated control. Type of series: functional. In a few lines:
as §2

Series [16] has as its system Mus musculus. In words: Toxicity in human NCI-H1975 cells xenografted Foxn1 nude mouse assessed as change in body weight at 50 mg/kg, po qd for 5 days (reference value: […]). Type of series: organism-based. The conditions noted are these: in vivo, 120 h.
Series [17] has as its system Mus musculus. Kind of series: Toxicity in human NCI-H1975 cells xenografted Foxn1 nude mouse assessed as change in body weight at 20 mg/kg, po qd for 5 days (reference value: […]). The conditions noted are these: in vivo, 120 h. Type of series: organism-based.
A further series relates to NCI-H1975. In words: Antitumor activity against human NCI-H1975 cells xenografted in Foxn1 nude mouse assessed as reduction in tumor volume dosed orally once daily for 5 days relative to untreated control. Format: functional, organism-based. In outline:
as §2

In series [18] the target is T1, Epidermal growth factor receptor. Kind of series: Inhibition of N-terminal 6x-HIS-tagged human recombinant EGFR (696 to 1022 residues) L858R/T790M mutant expressed in Sf9 cells pre-incubated for 0 mins followed by 1 mM ATP addition by HTRF assay. In a few lines:
(§4)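 HTRF kinase assay on the EGFR L858R-T790M kinase domain at 1 mM ATP. Compound with either no preincubation or a 90 min enzyme/compound preincubation.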

For series [19] the target is unchanged. In words: Inhibition of N-terminal 6x-HIS-tagged human recombinant EGFR (696 to 1022 residues) L858R/T790M mutant expressed in Sf9 cells pre-incubated for 90 mins followed by 1 mM ATP addition by HTRF assay. In outline: as §4
Series [20] shares this target. Kind of series: Inhibition of EGFR L858R/T790M mutant (unknown origin) phosphorylation expressed in mouse NIH/3T3 cells incubated for 3 hrs by ELISA method. Format: cell-based. In a few lines: (§5)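 Engineered NIH-3T3 cells expressing L858R-T790M, L858R or WT EGFR. 3 h compound treatment, then cellular phospho-EGFR target modulation read-out. IC50 averaged from at least duplicates.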

Series [21] deals with T2, Epidermal growth factor receptor. Kind of series: Inhibition of EGFR L858R mutant (unknown origin) phosphorylation expressed in mouse NIH/3T3 cells incubated for 3 hrs by ELISA method. Type of series: cell-based. In a few lines:
as §5

For series [22], the target named is T3, Epidermal growth factor receptor. Kind of series: Inhibition of wild type human EGFR phosphorylation expressed in mouse NIH/3T3 cells incubated for 3 hrs by ELISA method. Format: cell-based. In outline:
as §5

Series [23] can be described thus: Clearance in dog at 1 mg/kg, iv by liquid chromatography-tandem mass spectrometry. Type of series: ADME, organism-based, Canis lupus familiaris. The following applies: in vivo.
A short description of series [24]: Volume of distribution at steady state in dog at 1 mg/kg, iv by liquid chromatography-tandem mass spectrometry. Type of series: ADME, organism-based, Canis lupus familiaris. The conditions noted are these: in vivo, read-out: Vdss.
Series [25] in a line: Mean residence time in dog at 1 mg/kg, iv by liquid chromatography-tandem mass spectrometry. Format: ADME, organism-based, Canis lupus familiaris. The following applies: in vivo.
Series [26] can be described thus: AUC in dog at 1 mg/kg, iv by liquid chromatography-tandem mass spectrometry. Format: ADME, organism-based, Canis lupus familiaris. The conditions noted are these: in vivo.
The nature of series [27]: AUC in dog at 10 mg/kg, po by liquid chromatography-tandem mass spectrometry. Format: ADME, organism-based, Canis lupus familiaris. The following applies: in vivo.
Series [28] can be described thus: Cmax in dog at 10 mg/kg, po by liquid chromatography-tandem mass spectrometry. The conditions noted are these: in vivo. Further details: dose 10 mg/kg, route oral. Format: ADME, organism-based, Canis lupus familiaris.
Series [29] can be described thus: Tmax in dog at 10 mg/kg, po by liquid chromatography-tandem mass spectrometry. Format: ADME, organism-based, Canis lupus familiaris. The following applies: in vivo.
Series [30] is described as follows: Oral bioavailability in dog at 10 mg/kg by liquid chromatography-tandem mass spectrometry. The conditions noted are these: in vivo. Format: ADME, organism-based, Canis lupus familiaris.

≈ marks a conversion by molar mass, not a printed value.

T1 sequence (P00533 25-1210 T790M/L858R limits assumed): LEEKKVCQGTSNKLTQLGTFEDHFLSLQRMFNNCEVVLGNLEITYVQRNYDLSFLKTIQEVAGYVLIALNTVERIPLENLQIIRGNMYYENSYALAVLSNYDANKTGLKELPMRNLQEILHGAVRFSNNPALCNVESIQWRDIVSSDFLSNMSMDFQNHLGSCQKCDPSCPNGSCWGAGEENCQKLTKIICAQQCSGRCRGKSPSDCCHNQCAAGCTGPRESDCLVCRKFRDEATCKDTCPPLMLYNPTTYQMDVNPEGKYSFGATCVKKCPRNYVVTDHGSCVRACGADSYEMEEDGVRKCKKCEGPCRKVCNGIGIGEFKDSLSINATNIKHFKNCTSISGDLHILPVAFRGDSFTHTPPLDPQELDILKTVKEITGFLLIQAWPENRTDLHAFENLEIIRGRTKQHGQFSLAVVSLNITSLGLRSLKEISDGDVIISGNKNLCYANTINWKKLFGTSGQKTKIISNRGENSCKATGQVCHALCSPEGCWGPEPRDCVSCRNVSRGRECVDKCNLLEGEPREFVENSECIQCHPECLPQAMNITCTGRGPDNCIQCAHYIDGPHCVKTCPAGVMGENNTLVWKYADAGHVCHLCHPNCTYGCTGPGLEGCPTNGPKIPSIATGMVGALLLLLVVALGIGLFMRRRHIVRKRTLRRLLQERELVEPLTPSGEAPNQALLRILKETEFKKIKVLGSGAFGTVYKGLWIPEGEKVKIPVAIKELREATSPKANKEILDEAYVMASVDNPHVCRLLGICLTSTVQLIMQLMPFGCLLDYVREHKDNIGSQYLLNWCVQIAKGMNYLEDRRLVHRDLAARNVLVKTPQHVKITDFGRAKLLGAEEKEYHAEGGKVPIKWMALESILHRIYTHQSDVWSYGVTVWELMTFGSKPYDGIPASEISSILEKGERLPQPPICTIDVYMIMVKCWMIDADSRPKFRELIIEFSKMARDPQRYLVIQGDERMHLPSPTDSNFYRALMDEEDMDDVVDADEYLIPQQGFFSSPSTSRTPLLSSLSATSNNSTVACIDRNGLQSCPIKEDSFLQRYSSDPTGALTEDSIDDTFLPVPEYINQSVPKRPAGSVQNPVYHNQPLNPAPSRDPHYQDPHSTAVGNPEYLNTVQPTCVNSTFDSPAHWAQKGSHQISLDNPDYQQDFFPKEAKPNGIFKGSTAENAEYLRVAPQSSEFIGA
T2 sequence (P00533 25-1210 L858R limits assumed): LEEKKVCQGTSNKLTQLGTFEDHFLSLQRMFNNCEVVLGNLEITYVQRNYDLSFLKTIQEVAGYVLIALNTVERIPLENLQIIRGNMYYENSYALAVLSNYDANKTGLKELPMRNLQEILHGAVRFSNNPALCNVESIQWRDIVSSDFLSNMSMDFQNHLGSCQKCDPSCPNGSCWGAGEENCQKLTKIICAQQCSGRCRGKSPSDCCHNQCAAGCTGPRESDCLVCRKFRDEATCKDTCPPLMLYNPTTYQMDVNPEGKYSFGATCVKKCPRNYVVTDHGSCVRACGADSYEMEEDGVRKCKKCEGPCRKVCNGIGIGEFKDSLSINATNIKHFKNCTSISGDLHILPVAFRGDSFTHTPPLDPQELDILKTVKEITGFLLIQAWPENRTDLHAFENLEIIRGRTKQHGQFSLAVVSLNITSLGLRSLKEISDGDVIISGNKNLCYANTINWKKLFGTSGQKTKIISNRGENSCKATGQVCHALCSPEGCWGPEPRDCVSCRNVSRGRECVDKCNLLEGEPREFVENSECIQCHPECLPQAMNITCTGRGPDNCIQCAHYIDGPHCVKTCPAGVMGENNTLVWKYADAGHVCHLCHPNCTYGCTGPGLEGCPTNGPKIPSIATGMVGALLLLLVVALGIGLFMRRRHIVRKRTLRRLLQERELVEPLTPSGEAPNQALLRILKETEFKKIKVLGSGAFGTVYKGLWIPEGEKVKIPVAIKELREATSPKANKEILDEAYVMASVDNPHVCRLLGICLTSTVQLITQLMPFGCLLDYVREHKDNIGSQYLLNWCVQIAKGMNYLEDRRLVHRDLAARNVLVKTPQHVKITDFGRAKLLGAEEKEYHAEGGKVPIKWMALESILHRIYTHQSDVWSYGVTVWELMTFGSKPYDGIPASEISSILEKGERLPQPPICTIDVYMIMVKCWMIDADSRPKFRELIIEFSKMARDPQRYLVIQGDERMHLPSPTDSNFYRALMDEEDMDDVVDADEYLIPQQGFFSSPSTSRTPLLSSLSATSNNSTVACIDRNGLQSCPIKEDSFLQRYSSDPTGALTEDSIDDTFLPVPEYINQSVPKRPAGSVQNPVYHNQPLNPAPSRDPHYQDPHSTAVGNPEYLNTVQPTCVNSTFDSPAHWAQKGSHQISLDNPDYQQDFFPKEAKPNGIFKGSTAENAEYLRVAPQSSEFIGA
T3 sequence (P00533 whole entry): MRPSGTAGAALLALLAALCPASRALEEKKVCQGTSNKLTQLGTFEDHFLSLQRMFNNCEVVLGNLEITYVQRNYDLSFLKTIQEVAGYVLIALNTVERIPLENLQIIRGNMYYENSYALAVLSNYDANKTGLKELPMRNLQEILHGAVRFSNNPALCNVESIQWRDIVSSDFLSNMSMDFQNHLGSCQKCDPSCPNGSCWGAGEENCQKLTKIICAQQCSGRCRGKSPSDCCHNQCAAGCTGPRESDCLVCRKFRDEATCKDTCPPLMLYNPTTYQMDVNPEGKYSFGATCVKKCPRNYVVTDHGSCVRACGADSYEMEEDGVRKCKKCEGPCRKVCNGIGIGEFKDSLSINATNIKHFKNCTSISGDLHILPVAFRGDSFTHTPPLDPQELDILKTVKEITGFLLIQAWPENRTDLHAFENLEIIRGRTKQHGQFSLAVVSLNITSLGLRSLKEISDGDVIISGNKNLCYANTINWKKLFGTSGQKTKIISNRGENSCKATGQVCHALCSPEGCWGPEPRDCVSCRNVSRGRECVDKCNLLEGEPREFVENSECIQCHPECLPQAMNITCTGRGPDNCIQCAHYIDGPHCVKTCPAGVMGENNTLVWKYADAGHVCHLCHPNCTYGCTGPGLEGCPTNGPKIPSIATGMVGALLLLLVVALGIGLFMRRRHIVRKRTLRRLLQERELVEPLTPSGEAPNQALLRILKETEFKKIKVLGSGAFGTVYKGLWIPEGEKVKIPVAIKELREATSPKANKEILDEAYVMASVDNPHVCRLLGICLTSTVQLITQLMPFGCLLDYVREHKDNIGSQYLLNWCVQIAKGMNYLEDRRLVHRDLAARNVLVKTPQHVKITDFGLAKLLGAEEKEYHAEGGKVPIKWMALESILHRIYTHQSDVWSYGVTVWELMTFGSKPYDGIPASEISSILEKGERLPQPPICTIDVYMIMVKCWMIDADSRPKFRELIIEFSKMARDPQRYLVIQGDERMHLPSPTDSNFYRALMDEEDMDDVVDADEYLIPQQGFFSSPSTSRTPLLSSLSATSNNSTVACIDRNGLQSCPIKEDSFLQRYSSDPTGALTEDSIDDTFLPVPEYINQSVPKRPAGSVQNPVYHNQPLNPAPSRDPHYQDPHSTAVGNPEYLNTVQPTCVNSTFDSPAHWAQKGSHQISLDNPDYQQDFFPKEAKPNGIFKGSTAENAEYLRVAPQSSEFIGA
Cytochrome P450 2C9, sequence (P11712 whole entry): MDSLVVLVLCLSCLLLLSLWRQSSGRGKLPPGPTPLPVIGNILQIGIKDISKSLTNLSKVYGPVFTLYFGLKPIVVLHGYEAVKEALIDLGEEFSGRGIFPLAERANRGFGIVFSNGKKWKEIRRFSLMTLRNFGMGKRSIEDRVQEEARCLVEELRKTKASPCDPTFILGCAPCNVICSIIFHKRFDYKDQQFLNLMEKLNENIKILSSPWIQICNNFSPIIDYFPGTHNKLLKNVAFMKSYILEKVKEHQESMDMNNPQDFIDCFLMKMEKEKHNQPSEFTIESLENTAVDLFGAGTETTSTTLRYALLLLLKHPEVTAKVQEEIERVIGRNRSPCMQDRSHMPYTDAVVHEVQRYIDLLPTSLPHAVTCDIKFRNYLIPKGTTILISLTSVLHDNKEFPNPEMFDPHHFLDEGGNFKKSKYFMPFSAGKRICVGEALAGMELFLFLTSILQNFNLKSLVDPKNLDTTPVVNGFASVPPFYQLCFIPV
Cytochrome P450 2D6, sequence (P10635 whole entry): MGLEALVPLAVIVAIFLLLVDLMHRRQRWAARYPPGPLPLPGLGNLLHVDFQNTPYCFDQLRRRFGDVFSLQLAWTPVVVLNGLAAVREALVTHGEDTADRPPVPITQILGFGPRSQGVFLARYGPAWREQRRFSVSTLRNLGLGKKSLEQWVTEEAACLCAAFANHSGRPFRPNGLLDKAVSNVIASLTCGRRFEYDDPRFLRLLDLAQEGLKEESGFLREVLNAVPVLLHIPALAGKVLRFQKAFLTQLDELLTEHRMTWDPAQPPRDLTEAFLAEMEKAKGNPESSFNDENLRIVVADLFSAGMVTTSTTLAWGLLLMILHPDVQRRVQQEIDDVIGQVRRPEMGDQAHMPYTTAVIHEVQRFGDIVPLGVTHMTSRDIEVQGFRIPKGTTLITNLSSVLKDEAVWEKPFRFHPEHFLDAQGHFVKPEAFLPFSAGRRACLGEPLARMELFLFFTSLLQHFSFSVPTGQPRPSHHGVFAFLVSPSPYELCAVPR
Cytochrome P450 3A4, sequence (P08684 whole entry): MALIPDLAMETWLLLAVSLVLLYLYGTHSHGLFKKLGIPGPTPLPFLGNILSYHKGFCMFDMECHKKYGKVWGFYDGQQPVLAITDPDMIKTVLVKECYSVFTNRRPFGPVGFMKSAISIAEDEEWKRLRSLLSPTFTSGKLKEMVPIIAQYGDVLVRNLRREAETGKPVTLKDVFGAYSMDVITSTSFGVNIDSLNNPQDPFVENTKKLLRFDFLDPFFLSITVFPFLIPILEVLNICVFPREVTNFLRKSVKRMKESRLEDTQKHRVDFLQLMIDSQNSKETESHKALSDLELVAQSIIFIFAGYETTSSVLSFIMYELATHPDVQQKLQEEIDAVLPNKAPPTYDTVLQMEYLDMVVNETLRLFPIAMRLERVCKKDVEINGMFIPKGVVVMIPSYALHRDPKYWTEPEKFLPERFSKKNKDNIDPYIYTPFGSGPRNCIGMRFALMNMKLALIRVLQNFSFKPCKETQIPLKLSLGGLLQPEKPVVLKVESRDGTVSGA

As to `Cc1cccc2nc(NC(=O)c3ccnc(C(F)(F)F)c3)n([C@@H]3CCCCN(C(=O)/C=C/CN(C)C)C3)c12`, the IC50 in series [1] is 1.51 nM; in series [2], 2.65 nM; in series [3], 1.48 nM; in series [4], 72 nM; against Cytochrome P450 3A4, > 25000 nM; against Cytochrome P450 2D6 it was 6100 nM. On Cytochrome P450 2C9, the IC50 was > 25000 nM. Further, in [5], the solubility stood at 12.7 µM (≈ 6.71 µg/mL). The microsomal CLint was 71 µL/min/mg in series [6] and 96 µL/min/mg in series [7]. In series [8], this compound displayed a clearance of 62.5 mL/min/kg. The compound also registered an AUC in series [9] of 2.84 µM·h. Besides, the bioavailability in series [10] came to 27%. Also, the Drug metabolism in [11] is < 5%. Further, the results for the T/C in [12] and in series [15] were -64% and -31%, respectively. For the same compound, the Time result in series [13] and in series [14] was “<= 14 hr” in each case. Further, the Activity is -3.5% with Mus musculus [16], -0.3% with Mus musculus [17] and “Dose-dependent effect” in the series with NCI-H1975.

Turning to `C=CC(=O)N[C@H]1CCC[C@@H](n2c(NC(=O)c3cccc(C(F)(F)F)c3)nc3cc(C)ccc32)C1` (racemic), the IC50 in series [18] was > 50000 nM; in series [19], 4 nM; in series [20] it was 41.4 nM; in series [21], 543 nM; in [22] it was > 10000 nM.

`Cc1cc(C(=O)Nc2nc3cccc(Cl)c3n2[C@@H]2CCCCN(C(=O)/C=C/CN(C)C)C2)ccn1.Cl` had a clearance in series [23] of 43.7 mL/min/kg. Also, the Vd in series [24] was found to be 35.2 L/kg. This compound also came in with an MRT in series [25] of 13.8 h. Also, the AUC in series [26] was determined as 0.783 µM·h; in series [27], 5.23 µM·h. The peak concentration (Cmax) in series [28] is 435 nM. The Tmax in series [29] was 2.3 h. Besides, in series [30], the bioavailability is 67%.
